Screening results (PubChem)
Hits are enriched below; roughly 4.8% of the tested compounds scored in any of these assays.
PAFAH1B2 inh – PAFAH1B2 enzyme inhibitors, primary screen, biochemical, fluorescence polarization, human; inhibition, % at 3.39 µM; recombinant PAFAH1B2, FP-rhodamine activity probe; Platelet-activating factor acetylhydrolase IB subunit alpha2 (Homo sapiens), P68402; 340,000 compounds, 1.2% hits;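 active = inhibition above the mean of all tested compounds plus 3 SD, cut at about 24% in these data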;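 note: 0% = enzyme with DMSO and 100% = wells lacking PAFAH1B2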
PAFAH2 inh – PAFAH2 enzyme inhibitors, primary screen, biochemical, fluorescence polarization, human | inhibition, % at 3.39 µM | 340,000 compounds, 0.99% hits | recombinant PAFAH2, FP-rhodamine activity probe | AID 492956, 2010 | Platelet-activating factor acetylhydrolase 2, cytoplasmic (Homo sapiens), Q99487;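 active = inhibition above the mean over all tested compounds plus 3 SD, cut at about 30% in these data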;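 note: inhibitors block probe labeling of enzyme so polarization drops; 0% = enzyme with DMSO and 100% = wells lacking PAFAH2 protein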
pPAFAH inh – pPAFAH enzyme inhibitors, primary screen, biochemical, fluorescence polarization, human; Platelet-activating factor acetylhydrolase (Homo sapiens), Q13093; recombinant pPAFAH, FP-rhodamine probe fluorescence polarization; inhibition, % at 3.39 µM; 330,000 compounds, 1.5% hits;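 active = inhibition above the mean inhibition across the screen plus 3 SD, cut at about 25% in these data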;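 note: inhibitors block binding of the rhodamine activity-based probe so polarization drops; 0% = enzyme with DMSO and 100% = wells lacking pPAFAH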
UCH37 DUB inh – inhibitors of human UCH37 deubiquitinase, primary screen, biochemical, Ub-AMC cleavage, fluorescence; Ubiquitin carboxyl-terminal hydrolase isozyme L5 (Homo sapiens), Q9Y5K5; purified proteasome/UCH37; inhibition, % (concentration not given with the values); 330,000 compounds, 0.33% hits;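 active = mean inhibition over replicate wells above about 20%, limit read from the data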;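 note: 0% = compound-free wells with enzyme and 100% = wells lacking proteasome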
Target sequence (Q9Y5K5 whole entry, looked up): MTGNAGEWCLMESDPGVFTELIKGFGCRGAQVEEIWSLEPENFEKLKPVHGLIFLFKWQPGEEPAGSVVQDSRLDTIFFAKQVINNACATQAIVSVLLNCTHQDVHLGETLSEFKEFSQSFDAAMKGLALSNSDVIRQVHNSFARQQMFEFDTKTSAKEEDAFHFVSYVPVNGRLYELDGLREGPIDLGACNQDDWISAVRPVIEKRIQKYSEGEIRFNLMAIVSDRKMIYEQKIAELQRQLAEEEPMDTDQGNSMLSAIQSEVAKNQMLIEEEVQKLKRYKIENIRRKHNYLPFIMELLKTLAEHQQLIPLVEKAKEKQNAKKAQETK
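assay system = human UCH37 enzyme supplied as purified proteasome complex | amount = proteasome at 0.15 nM in the dispensed enzyme solution | schedule = 30 min compound-proteasome preincubation then 25 min substrate reaction, room temperature | measured by = fluorescence, ex 355 nm, em 460 nm | benchmarks = no-proteasome wells (full inhibition) and compound-free wells (no inhibition)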
PAFAH1B3 FP inh – PAFAH1B3 enzyme inhibitors, primary screen, biochemical, fluorescence polarization, human; recombinant PAFAH1B3, FP-rhodamine probe; inhibition, % at 3.39 µM; 340,000 compounds, 0.28% hits; AID 492972, 2010;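 active = inhibition above the screen-wide average of all tested compounds plus 3 SD, cut at about 25% in these data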;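 note: 0% = enzyme with DMSO only and 100% = wells lacking PAFAH1B3 protein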
Target sequence (Q15102 whole entry, looked up): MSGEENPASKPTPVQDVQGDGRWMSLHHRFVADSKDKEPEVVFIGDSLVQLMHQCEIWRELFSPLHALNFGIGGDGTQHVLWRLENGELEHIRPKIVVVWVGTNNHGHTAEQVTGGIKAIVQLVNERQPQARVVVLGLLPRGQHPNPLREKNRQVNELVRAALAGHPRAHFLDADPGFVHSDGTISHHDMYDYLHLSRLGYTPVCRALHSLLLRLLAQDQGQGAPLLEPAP
NR3A LBD binder – binders of NR3A ligand-binding domain, primary screen, biophysical, differential scanning fluorimetry, uHTS; NR3A LBD differential scanning fluorimetry, Tm shift; 0% = protein alone, 100% = glycine-bound protein; Tm shift relative to glycine control, % at 25 µM; 340,000 compounds, 2.5% hits; AID 1259313, 2017;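 active = melting temperature shift of at least 10% of the positive control shift, at one fixed dose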
pPAFAH confirm – pPAFAH (PLA2G7) enzyme inhibitors, confirmation, biochemical, fluorescence polarization, human. shares compounds with pPAFAH inh. recombinant pPAFAH, FP-Rh probe fluorescence polarization. inhibition, % at 3.39 µM. 2,300 compounds, 72% hits. AID 463230, 2010;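 active = mean inhibition of the triplicate above the hit cutoff set for the earlier primary screen, cut at about 25% in these data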;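 note: 0% = enzyme with DMSO and 100% = wells lacking pPAFAH enzyme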
The depositor's hits bear a star; i = inactive; / = no result shown.

SMILES	PAFAH1B2 inh	PAFAH2 inh	pPAFAH inh	UCH37 DUB inh	PAFAH1B3 FP inh	NR3A LBD binder	pPAFAH confirm
CC(C)=C1C(=O)NN(c2ccc(C)c(Cl)c2)C1=O	10	18	59*	-2	0	-4	6
CC(=O)c1sc(NN=Cc2ccccc2O)nc1C	/	/	/	-3	/	/	/
O=C(Oc1ccc(-c2ccccc2)cc1)N1CCOCC1	5	32*	94*	6	-2	-2	98*
CCOc1ccc(C(=O)N/N=C(/C)C2C(=O)c3ccccc3C2=O)cc1	-3	0	4	/	10	-1	/
CC(=O)N1CCN(c2ccc(NCc3ccc(-c4ccc(Br)cc4)o3)cc2)CC1	7	8	41*	0	12	-8	26*
S=c1[nH]nc(-c2cc3c(s2)-c2ccccc2CC3)o1	7	21	38*	i	7	-23	62*
O=C1c2ccccc2C(=O)N1OCc1ccc(Cl)cc1	13	1	4	-2	4	-2	/
COc1ccc(C)cc1NC(=O)NNC(=O)c1cc2ccccc2cc1O	8	3	48*	-11	34*	8	52*
O=C(NN=Cc1cccnc1)c1cc(-c2ccc(Cl)s2)[nH]n1	/	/	/	7	/	/	/
Cc1nc(-c2ccc(C(=O)Nc3cccc(F)c3)cc2)cs1	-1	1	1	0	5	0	/
Cc1nnc(NN=CC2CC=CCC2)[nH]c1=O (centres undefined)	/	/	/	4	/	/	/
O=C(Nc1ccc(N2CCCC2)cc1)c1cc(Br)ccc1Cl	4	2	47*	4	6	-1	5
CCOC(=O)Cc1csc(SCC(=O)Nc2sc3c(c2C(N)=O)CCC3)n1	7	19	37*	9	20	1	19
CCC(C)NC(=O)CSc1nc(-c2cccs2)cc(C(F)(F)F)n1 (centres undefined)	0	0	11	-4	2	0	/
CC(=O)OCCCNc1cc(SCc2ccco2)c2nonc2c1[N+](=O)[O-]	-1	13	39*	10	3	-25	3
CCOc1ccc2cc(C#N)c(SCC(=O)N3CCOCC3)nc2c1	0	1	82*	-101	7	0	6
COc1cccc(C=NN2CCN(C)CC2)c1	/	/	/	1	/	/	/
CC(CC1CC(COCCC(C)C)OC1=O)=NNC(N)=S (centres undefined)	/	/	/	4	/	/	/
N#CC(c1ccccc1)c1ccc(=O)[nH]n1 (centres undefined)	0	-7	1	2	-5	2	/
CC(=NNC(=O)C1COc2ccccc2O1)c1ccc(C)o1 (centres undefined)	/	/	/	4	/	/	/
O=C(OCC(=O)N1CCN(C(=O)c2ccco2)CC1)c1cc(S(=O)(=O)Nc2ccc(Cl)cc2)ccc1O	33*	13	62*	-11	4	-3	68*
COc1ccccc1-c1cc(C(=O)NN=Cc2sccc2C)c2ccccc2n1	/	/	/	-5	/	/	/
CC(C)(C)c1ccc(C(=O)Nc2sc3c(c2C(=O)O)CCC3)cc1	47*	14	37*	-13	10	-6	41*
CSc1nc2ccccc2n1CC(=O)Nc1ccccc1	5	-4	5	-2	12	1	/
Cc1cc(C(=O)CN2C(=O)NC3(CCCc4sccc43)C2=O)c(C)n1-c1ccc(Cl)cc1 (centres undefined)	2	2	40*	3	-4	-1	42*
SMILES	PAFAH1B2 inh	PAFAH2 inh	pPAFAH inh	UCH37 DUB inh	PAFAH1B3 FP inh	NR3A LBD binder	pPAFAH confirm
COc1cc(C(=O)NCCC(=O)NC2CCCCC2)cc(OC)c1OC	2	13	47*	0	0	-2	3
CC(ON=Cc1ccc(OC(F)F)cc1)C(=O)Nc1cccc(S(=O)(=O)N2CCOCC2)c1 (centres undefined)	/	/	/	5	/	/	/
S=c1[nH]nc(-c2n[nH]c3c2CCC3)n1N=C/C=C/c1ccccc1	/	/	/	6	/	/	/
Cn1c2ccccc2c(=O)c2ccc(NCCc3cccs3)cc21	12	21	38*	-102	10	-3	16
CC(C)(c1ccccc1)c1ccc(OCCCN2CCNCC2)cc1	4	-9	39*	6	-4	-2	25*
CCc1nc(Nc2ccc(N3CCN(C(C)=O)CC3)cc2)c2oc3ccccc3c2n1	1	6	42*	-1	-2	2	33*
CCc1ccc(Nc2n[n+](-c3ccccc3)c(-c3c(Cl)cccc3Cl)s2)cc1	0	7	56*	0	2	-16	34*
Cc1ccc(OCC(=O)N2CCN(S(=O)(=O)c3ccc(Cl)cc3)CC2)c([N+](=O)[O-])n1	9	-2	-4	1	4	1	/
Cc1cc(/C=C2\C(=N)N3N=C(c4ccco4)SC3=NC2=O)c(C)n1Cc1ccccc1	36*	16	36*	/	13	-1	70*
O=C(O)CSc1cc(C(=O)c2cc(F)ccc2O)cn2c(=O)c3c(-c4ccccc4)csc3nc12	-26	-32	53*	10	-41	4	65*
Cc1[nH]n(-c2ccc([N+](=O)[O-])cc2)c(=O)c1C=NN1CCOCC1	/	/	/	13	/	/	/
O=C(NN=Cc1c[nH]c2ccccc12)c1ccncc1	/	/	/	5	/	/	/
COc1ccc(NS(=O)(=O)c2ccc(O)c(NC(=O)c3ccc(S(=O)(=O)N4CCCCCC4)cc3)c2)cc1	1	-26	46*	2	-16	16*	57*
O=C(O)CSCC(=O)N(Cc1ccccc1)c1nc(-c2ccccc2)c(-c2ccccc2)s1	23	-6	54*	/	3	-402	54*
CC(CN1CCOCC1)OC(=O)Cc1ccc(Cl)cc1 (centres undefined)	9	-10	54*	-1	5	-1	5
Cc1cn(S(=O)(=O)c2ccc(Br)cc2)cn1	7	1	5	1	6	0	/
CC(C)N(C(=O)[C@H]1C[C@H](CC(=O)NCC23CC4CC(CC(C4)C2)C3)C(=O)N2CCc3c([nH]c4cc(CCC(=O)N(C)C)ccc34)[C@]12C)C(C)C	5	-3	45*	1	5	1	33*
CC(C)(C)c1ccc(C(=O)n2cnc3ccccc32)cc1	9	5	0	0	1	-3	/
